Published values of several laboratories.
Lines come from different studies, so protocols differ.
CYP2C8: Cytochrome P450 2C8 (CYP2C8, Homo sapiens, UniProt P10632)
CYP2C9: Cytochrome P450 2C9 (CYP2C9, Homo sapiens, UniProt P11712)

Structure (SMILES) | tested on | assay | system | setting | endpoint | value
COc1cc(Cn2nc(-c3ccc(CO)o3)c3ccccc32)ccn1 |  | metabolic stability | rat, liver microsomes | 1 µM, pH 7.4 | half-life | 7 min
CSc1ccccc1C(=O)NCCn1cc(C(=O)NCc2cccc(C)n2)c(=O)c2cc3c(cc21)OCO3 | CYP2C8 | enzyme activity, inhibitor | human, liver microsomes | 20 min, without NADPH, with preincubation | IC50 | > 100 µM
NCc1ccc(-c2nn(Cc3ccncc3)c3ccccc23)o1 |  |  | male CD-1 mouse, plasma | oral, 10 mg/kg | bioavailability | 15%
Cc1ccc(OCC(=O)N[C@@H](Cc2c[nH]c3ccccc23)C(=O)OC(C)C)cc1 |  | chemical stability | simulated intestinal fluid |  | half-life | > 300 min
C=C(F)C(=O)N1CCN(c2nc(OC[C@@H]3CCCN3C)nc3c2CCN(c2cccc4cccc(Cl)c24)C3)C[C@@H]1CC#N |  | chemical stability, HPLC | glutathione solution | 5 µM, pH 7.4 | half-life | 520 min
OCc1ccc(-c2nn(Cc3ccccc3)c3ccccc23)o1 |  | metabolic stability | rat, liver microsomes | 1 µM, pH 7.4 | half-life | 6 min
CC(C)(O)[C@@H]1CC[C@](C)([C@H]2[C@@H](O)C[C@@]3(C)[C@@H]4C[C@H](O[C@@H]5O[C@H](CO)[C@@H](O)[C@H](O)[C@H]5O)[C@H]5C(C)(C)[C@@H](O[C@@H]6OC[C@@H](O)[C@H](O)[C@H]6O)CC[C@@]56C[C@@]46CC[C@]23C)O1 | CYP2C9 | enzyme activity, inhibitor | human, liver microsomes |  | IC50 | > 200 µM
N#Cc1ccc(C[C@@H](Nc2c(Nc3ccc(F)cc3)c(=O)c2=O)C(=O)N2CCc3ccccc32)cc1 |  | metabolic stability | rat, liver microsomes | 10 µM, pH 7.4 | half-life | 15 min
CC(=O)O[C@H]1[C@H](O[C@H]2CC[C@]34C[C@]35CC[C@]3(C)[C@@H]([C@@]6(C)CC[C@@H](C(C)(C)O)O6)[C@@H](O)C[C@@]3(C)[C@@H]5C[C@H](O[C@@H]3O[C@H](CO)[C@@H](O)[C@H](O)[C@H]3O)[C@H]4C2(C)C)OC[C@@H](OC(C)=O)[C@@H]1O | CYP2C9 | enzyme activity, inhibitor | human, liver microsomes |  | IC50 | 116 µM
Cc1cccc(-c2nnc(N[C@@H](Cc3ccc(C#N)cc3)C(=O)N3CCc4ccccc43)o2)c1 |  | metabolic stability | rat, liver microsomes | 10 µM, pH 7.4 | half-life | 18 min
CN(C)C(=O)c1cc2cnc(Nc3ccc(-c4ccc5c(=O)cc(N6CCOCC6)oc5c4)cc3)nc2n1C1CCCC1.Cl |  |  | BALB/c mouse, plasma | oral, 20 mg/kg | AUC | 7810 ng·h/mL
CSc1ccccc1C(=O)NCCn1cc(C(=O)NCc2cccc(C)n2)c(=O)c2cc3c(cc21)OC(F)(F)O3 | CYP2C8 | enzyme activity, inhibitor | human, liver microsomes | 20 min, without NADPH, with preincubation | IC50 | > 100 µM
